Results as given in ChEMBL document CHEMBL2203101, “Molecular hybridization of bioactives: synthesis and antitubercular evaluation of novel dibenzofuran embodied homoisoflavonoids via Baylis-Hillman reaction” (Bioorg Med Chem Lett, 2012).
≈ marks a conversion by molar mass, not a printed value.

Assays:
[1] = system: Mycobacterium tuberculosis; assay: Antimycobacterial activity against Mycobacterium tuberculosis H37Rv ATCC 27294 after 28 days by agar dilution method; format: functional; conditions: H37Rv ATCC 27294, 672 h
Outline: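 Compounds and reference drugs were tenfold serially diluted into Middlebrook 7H11 agar with OADC supplement. The inoculum came from fresh 7H11/OADC slants, was adjusted to 1 mg/mL (wet weight) in 0.05% Tween 80 saline, and was diluted 10^-2 to give 10^7 cfu/mL. Bacterial suspension was spotted onto the drug-containing agar tubes, incubated at 37 C, and final readings were taken after 28 days.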

[2] = Lipophilicity, log P of the compound; format: physicochemical; conditions: octanol/water

CC[C@@H](CO)NCCN[C@@H](CC)CO [ETHAMBUTOL]
MIC [1]: 3.13 µg/mL (≈ 15.3 µM)

COc1ccc2c(c1)C(=O)/C(=C/c1ccc3oc4ccccc4c3c1)CO2
logP [2]: 3.56 | MIC [1]: 25 µg/mL (≈ 70.2 µM)

NC(=O)c1cnccn1 [PYRAZINAMIDE]
MIC [1]: 50 µg/mL (≈ 406 µM)

NNC(=O)c1ccncc1 [ISONIAZID]
MIC [1]: 0.1 µg/mL (≈ 0.729 µM)

COc1cccc2c1OC/C(=C\c1ccc3oc4ccccc4c3c1)C2=O
logP [2]: 3.56 | MIC [1]: 25 µg/mL (≈ 70.2 µM)

O=C1/C(=C/c2ccc3oc4ccccc4c3c2)COc2c1ccc1ccccc21
logP [2]: 4.68 | MIC [1]: 25 µg/mL (≈ 66.4 µM)

O=C1/C(=C/c2ccc3oc4ccccc4c3c2)COc2ccc(Br)cc21
logP [2]: 4.51 | MIC [1]: 12.5 µg/mL (≈ 30.8 µM)

CC(C)(C)c1ccc2c(c1)C(=O)/C(=C/c1ccc3oc4ccccc4c3c1)CO2
logP [2]: 5.39 | MIC [1]: 25 µg/mL (≈ 65.4 µM)

O=C1/C(=C/c2ccc3oc4ccccc4c3c2)COc2ccc3oc4ccccc4c3c21
logP [2]: 4.35 | MIC [1]: 25 µg/mL (≈ 60 µM)

Cc1ccc2c(c1)C(=O)/C(=C/c1ccc3oc4ccccc4c3c1)CO2
logP [2]: 4.17 | MIC [1]: 25 µg/mL (≈ 73.4 µM)

O=C1/C(=C/c2ccc3oc4ccccc4c3c2)COc2ccc(F)cc21
logP [2]: 3.84 | MIC [1]: 12.5 µg/mL (≈ 36.3 µM)

O=C1/C(=C/c2ccc3oc4ccccc4c3c2)COc2ccc3[nH]c4ccccc4c3c21
logP [2]: 4.38 | MIC [1]: 25 µg/mL (≈ 60.2 µM)

O=C1/C(=C/c2ccc3oc4ccccc4c3c2)COc2ccc3ccccc3c21
logP [2]: 4.68 | MIC [1]: 25 µg/mL (≈ 66.4 µM)

O=C1/C(=C/c2ccc3oc4ccccc4c3c2)COc2ccccc21
logP [2]: 3.69 | MIC [1]: 25 µg/mL (≈ 76.6 µM)
